Laboratory results published in paper PMC11520665 (Critical Care, 2024).
Numbered stars: 1 amine (or outer) side, 2 acyl side, 3 side chain; on linkers, the order of the positions; unused ones are H or OH. Bridge positions count the residues as written; N and C are the ends. Square brackets hold non-standard residues; d marks the D form. Peptide text beside a SMILES is read from it. * marks the point of attachment. Orn(4R-OH,5R-OCH2CH2NMe3+) = C[N+](C)(C)CCO[C@@H](N[*:3])[C@H](O)C[C@H](N[*:1])C(=O)[*:2]; pTerphenylCO(4''-OnC5H11) = CCCCCOc1ccc(-c2ccc(-c3ccc(C(=O)*)cc3)cc2)cc1; hTyr(3S-OH,4S-OH) = N[C@H](C(=O)O)[C@H](O)[C@@H](O)c1ccc(O)cc1; Pro(3S-OH,4S-Me) = C[C@H]1CN[C@H](C(=O)O)[C@H]1O; Hyp = O=C(O)[C@@H]1C[C@@H](O)CN1

What was measured:
[1] = Safety: treatment-emergent adverse events; format: in vivo, patients (adults); conditions: safety population
Outline: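 Post-hoc pooled data from two randomised, double-blind, double-dummy trials. The safety population was adults in the ICU at randomisation who received ≥1 dose. Dosing was IV test compound weekly (400 mg Day 1, 200 mg Day 8, optional later 200 mg) or IV comparator echinocandin daily (70 mg Day 1, then 50 mg/day). TEAEs ran from dosing to follow-up, coded MedDRA 23.0, graded mild/moderate/severe, and summarised descriptively.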

[2] = cited from earlier work
[3] = ICU at randomisation, n=46 rezafungin, n=67 caspofungin
[4] = ICU at randomisation, number of events per severity

SMILES: CCCCCOc1ccc(-c2ccc(-c3ccc(C(=O)N[C@H]4C[C@@H](O)[C@@H](OCC[N+](C)(C)C)NC(=O)[C@@H]5[C@@H](O)[C@@H](C)CN5C(=O)[C@H]([C@@H](C)O)NC(=O)[C@H]([C@H](O)[C@@H](O)c5ccc(O)cc5)NC(=O)[C@@H]5C[C@@H](O)CN5C(=O)[C@H]([C@@H](C)O)NC4=O)cc3)cc2)cc1 [Rezafungin] ({pTerphenylCO(4''-OnC5H11)}-[Orn(4R-OH,5R-OCH2CH2NMe3+)]T[Hyp][hTyr(3S-OH,4S-OH)]T[Pro(3S-OH,4S-Me)]; lactam 1-C)
- TEAE: Abdominal abscess, patients [1, 3]: 1 (2.2) n (%)
- TEAE: Abdominal pain, patients [1, 3]: 4 (8.7) n (%)
- TEAE: Acidosis, patients [1, 3]: 1 (2.2) n (%)
- TEAE: Acute kidney injury, patients [1, 3]: 1 (2.2) n (%)
- TEAE: Anaemia, patients [1, 3]: 7 (15.2) n (%)
- TEAE: Atrial fibrillation, patients [1, 3]: 3 (6.5) n (%)
- TEAE: Bradycardia, patients [1, 3]: 1 (2.2) n (%)
- TEAE: Constipation, patients [1, 3]: 2 (4.3) n (%)
- TEAE: Decubitus ulcer, patients [1, 3]: 3 (6.5) n (%)
- TEAE: Deep vein thrombosis, patients [1, 3]: 1 (2.2) n (%)
- TEAE: Diarrhoea, patients [1, 3]: 7 (15.2) n (%)
- TEAE: Dyspnoea, patients [1, 3]: 0 (0) n (%)
- TEAE: Fluid overload, patients [1, 3]: 4 (8.7) n (%)
- TEAE: Hyperkalaemia, patients [1, 3]: 2 (4.3) n (%)
- TEAE: Hypertension, patients [1, 3]: 3 (6.5) n (%)
- TEAE: Hypokalaemia, patients [1, 3]: 4 (8.7) n (%)
- TEAE: Hypotension, patients [1, 3]: 3 (6.5) n (%)
- TEAE: Insomnia, patients [1, 3]: 4 (8.7) n (%)
- TEAE: Multiple organ dysfunction syndrome, patients [1, 3]: 3 (6.5) n (%)
- TEAE: Nausea, patients [1, 3]: 4 (8.7) n (%)
- TEAE: Peripheral oedema, patients [1, 3]: 3 (6.5) n (%)
- TEAE: Pleural effusion, patients [1, 3]: 0 (0) n (%)
- TEAE: Pneumonia, patients [1, 3]: 3 (6.5) n (%)
- TEAE: Pneumothorax, patients [1, 3]: 0 (0) n (%)
- TEAE: Pyrexia, patients [1, 3]: 2 (4.3) n (%)
- TEAE: Respiratory failure, patients [1, 3]: 0 (0) n (%)
- TEAE: Sepsis, patients [1, 3]: 5 (10.9) n (%)
- TEAE: Septic shock, patients [1, 3]: 6 (13.0) n (%)
- TEAE: Vomiting, patients [1, 3]: 7 (15.2) n (%)
- ≥ 1 TEAE [1, 3]: 41 (89.1) n (%)
- ≥ 1 TEAE leading to study/drug discontinuation [1, 3]: 8 (17.4) n (%)
- ≥ 1 serious TEAE [1, 3]: 28 (60.9) n (%)
- ≥ 1 study drug-related TEAE [1, 3]: 4 (8.7) n (%)
- ≥ 1 study drug-related TEAE leading to study/drug discontinuation [1, 3]: 0 (0) n (%)
- ≥ 1 study drug-related serious TEAE [1, 3]: 1 (2.2) n (%)
- TEAE: Abdominal abscess, event severity (n): mild/moderate/severe [1, 4]: 0/1/0
- TEAE: Abdominal pain, event severity (n): mild/moderate/severe [1, 4]: 1/2/1
- TEAE: Acidosis, event severity (n): mild/moderate/severe [1, 4]: 1/1/0
- TEAE: Acute kidney injury, event severity (n): mild/moderate/severe [1, 4]: 1/1/0
- TEAE: Anaemia, event severity (n): mild/moderate/severe [1, 4]: 2/4/1
- TEAE: Atrial fibrillation, event severity (n): mild/moderate/severe [1, 4]: 1/2/0
- TEAE: Bradycardia, event severity (n): mild/moderate/severe [1, 4]: 0/1/0
- TEAE: Constipation, event severity (n): mild/moderate/severe [1, 4]: 2/0/0
- TEAE: Decubitus ulcer, event severity (n): mild/moderate/severe [1, 4]: 2/1/0
- TEAE: Deep vein thrombosis, event severity (n): mild/moderate/severe [1, 4]: 1/0/0
- TEAE: Diarrhoea, event severity (n): mild/moderate/severe [1, 4]: 6/1/0
- TEAE: Dyspnoea, event severity (n): mild/moderate/severe [1, 4]: 0/0/0
- TEAE: Fluid overload, event severity (n): mild/moderate/severe [1, 4]: 0/3/1
- TEAE: Hyperkalaemia, event severity (n): mild/moderate/severe [1, 4]: 2/0/0
- TEAE: Hypertension, event severity (n): mild/moderate/severe [1, 4]: 2/1/0
- TEAE: Hypokalaemia, event severity (n): mild/moderate/severe [1, 4]: 3/1/0
- TEAE: Hypotension, event severity (n): mild/moderate/severe [1, 4]: 2/1/0
- TEAE: Insomnia, event severity (n): mild/moderate/severe [1, 4]: 3/1/0
- TEAE: Multiple organ dysfunction syndrome, event severity (n): mild/moderate/severe [1, 4]: 0/0/3
- TEAE: Nausea, event severity (n): mild/moderate/severe [1, 4]: 0/4/0
- TEAE: Peripheral oedema, event severity (n): mild/moderate/severe [1, 4]: 3/0/0
- TEAE: Pleural effusion, event severity (n): mild/moderate/severe [1, 4]: 0/0/0
- TEAE: Pneumonia, event severity (n): mild/moderate/severe [1, 4]: 0/0/3
- TEAE: Pneumothorax, event severity (n): mild/moderate/severe [1, 4]: 0/0/0
- TEAE: Pyrexia, event severity (n): mild/moderate/severe [1, 4]: 1/1/0
- TEAE: Respiratory failure, event severity (n): mild/moderate/severe [1, 4]: 0/0/0
- TEAE: Sepsis, event severity (n): mild/moderate/severe [1, 4]: 3/2/1
- TEAE: Septic shock, event severity (n): mild/moderate/severe [1, 4]: 0/1/5
- TEAE: Vomiting, event severity (n): mild/moderate/severe [1, 4]: 4/4/0
- Study drug-related serious TEAEs, events ([1]; each event n = 1): infusion-related reaction
- half-life [2]: 120 to 140 h
